molecular target: T1, Transient receptor potential cation channel subfamily V member 3 (Homo sapiens) (UniProt Q8NET8); assay: Antagonist activity at human TRPV3 expressed in recombinant HEK293 cells assessed as inhibition of 2-APB induced calcium flux by FLIPR analysis; type: cell-based; settings: not given
T1 sequence (whole entry): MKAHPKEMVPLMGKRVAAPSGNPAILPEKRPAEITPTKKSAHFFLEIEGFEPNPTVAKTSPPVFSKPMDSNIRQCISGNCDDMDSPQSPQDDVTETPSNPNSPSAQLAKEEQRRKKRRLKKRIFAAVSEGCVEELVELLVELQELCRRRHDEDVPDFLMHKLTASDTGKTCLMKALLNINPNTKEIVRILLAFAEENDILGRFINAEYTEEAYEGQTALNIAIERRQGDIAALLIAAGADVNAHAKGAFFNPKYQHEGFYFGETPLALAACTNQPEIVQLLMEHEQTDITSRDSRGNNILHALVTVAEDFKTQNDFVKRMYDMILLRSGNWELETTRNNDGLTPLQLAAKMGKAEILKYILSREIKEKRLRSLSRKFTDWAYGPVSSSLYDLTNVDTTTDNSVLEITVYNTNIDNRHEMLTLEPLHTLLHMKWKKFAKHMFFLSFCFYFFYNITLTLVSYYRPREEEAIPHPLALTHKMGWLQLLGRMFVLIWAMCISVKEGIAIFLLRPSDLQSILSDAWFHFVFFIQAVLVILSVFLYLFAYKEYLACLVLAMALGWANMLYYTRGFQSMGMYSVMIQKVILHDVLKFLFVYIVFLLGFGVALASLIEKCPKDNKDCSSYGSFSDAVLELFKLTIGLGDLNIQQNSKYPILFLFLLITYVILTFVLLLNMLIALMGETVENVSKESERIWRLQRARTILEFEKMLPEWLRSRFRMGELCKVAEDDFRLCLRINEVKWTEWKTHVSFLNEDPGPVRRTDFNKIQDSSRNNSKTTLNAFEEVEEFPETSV
Summary of the method: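 HEK293 cells stably expressing human TRPV3 (I25V variant), plated the day before in DMEM + 10% FBS at 37 °C, 5% CO2. Calcium 4 dye loaded in Ca/Mg-free HEPES D-PBS pH 7.4 for 1–2 h at room temperature. Compound dilutions added with 3 min baseline, then 2-APB at 60 µM final; Ca2+ flux read 3 min on FLIPR. Kb from at least duplicates, averaged across independent runs.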

Q: Which Kb does the source give for `C[C@]1(O)C[C@](c2ccc(C(F)(F)F)cc2)([C@H](O)c2ccccn2)C1` here?
A: 4790 nM

Q: How did the Kb turn out when `C[C@]1(O)C[C@@](c2cccc(OC(F)(F)F)c2)([C@H](O)c2ccccn2)C1` was run?
A: 280 nM

Q: With `C[C@]1(O)C[C@@](c2ccnc(C(F)(F)F)c2)([C@H](O)c2ccccn2)C1` as the compound, how does the Kb read?
A: 4270 nM

Q: Which Kb does the source give for `C[C@]1(O)C[C@](c2ccnc(C(F)(F)F)c2)([C@H](O)c2ccccn2)C1` here?
A: 500 nM

Q: Which Kb does the source give for `O[C@H](c1ccccn1)[C@]1(c2cccc(OC(F)(F)F)c2)C[C@H](O)C1` here?
A: 40 nM

Q: With `C[C@]1(O)C[C@@](c2ccc(OC(F)(F)F)cc2)([C@@H](O)c2ccccn2)C1` as the compound, how does the Kb read?
A: > 10400 nM

Q: Which Kb does the source give for `O[C@H](c1ccccn1)[C@]1(c2ccnc(C(F)(F)F)c2)C[C@@H](O)C1` here?
A: 530 nM

molecular target: T2, Nuclear receptor subfamily 1 group I member 2 (Homo sapiens, UniProt O75469); assay: Activation of human PXR; type: ADME; settings: human
T2 sequence (O75469 whole entry): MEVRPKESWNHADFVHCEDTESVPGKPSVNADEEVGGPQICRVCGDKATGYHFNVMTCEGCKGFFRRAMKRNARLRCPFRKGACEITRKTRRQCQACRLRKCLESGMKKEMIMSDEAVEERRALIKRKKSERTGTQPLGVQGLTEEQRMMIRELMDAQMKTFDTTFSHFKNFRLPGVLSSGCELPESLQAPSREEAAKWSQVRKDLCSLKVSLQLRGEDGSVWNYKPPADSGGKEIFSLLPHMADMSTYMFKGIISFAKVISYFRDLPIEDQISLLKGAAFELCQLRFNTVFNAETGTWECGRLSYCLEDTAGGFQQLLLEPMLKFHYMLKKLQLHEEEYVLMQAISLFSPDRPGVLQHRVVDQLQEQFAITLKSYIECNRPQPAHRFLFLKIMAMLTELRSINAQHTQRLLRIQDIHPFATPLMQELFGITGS

Q: How did the Activity turn out when `C[C@]1(O)C[C@](c2ccc(C(F)(F)F)cc2)([C@H](O)c2ccccn2)C1` was run?
A: Not Active

Q: Which Activity does the source give for `C[C@]1(O)C[C@@](c2cccc(OC(F)(F)F)c2)([C@H](O)c2ccccn2)C1` here?
A: Not Active

Q: For `C[C@]1(O)C[C@@](c2ccnc(C(F)(F)F)c2)([C@H](O)c2ccccn2)C1`, which Activity is on record?
A: Not Active

Q: With `C[C@]1(O)C[C@](c2ccnc(C(F)(F)F)c2)([C@H](O)c2ccccn2)C1` as the compound, how does the Activity read?
A: Not Active

Q: `O[C@H](c1ccccn1)[C@]1(c2cccc(OC(F)(F)F)c2)C[C@H](O)C1` was tested. Which Activity did it give?
A: Not Active

Q: With `C[C@]1(O)C[C@@](c2ccc(OC(F)(F)F)cc2)([C@@H](O)c2ccccn2)C1` as the compound, how does the Activity read?
A: Not Active

Q: How did the Activity turn out when `O[C@H](c1ccccn1)[C@]1(c2ccnc(C(F)(F)F)c2)C[C@@H](O)C1` was run?
A: Not Active

species on record: Rattus norvegicus; assay: Cardiotoxicity in rat assessed as increase in mean arterial pressure; type: toxicity, organism-based, Artery; settings: in vivo

Q: With `C[C@]1(O)C[C@](c2ccc(C(F)(F)F)cc2)([C@H](O)c2ccccn2)C1` as the compound, how does the Activity read?
A: Non-toxic

Q: How did the Activity turn out when `C[C@]1(O)C[C@@](c2cccc(OC(F)(F)F)c2)([C@H](O)c2ccccn2)C1` was run?
A: Non-toxic

Q: For `C[C@]1(O)C[C@@](c2ccnc(C(F)(F)F)c2)([C@H](O)c2ccccn2)C1`, which Activity is on record?
A: Non-toxic

Q: How did the Activity turn out when `C[C@]1(O)C[C@](c2ccnc(C(F)(F)F)c2)([C@H](O)c2ccccn2)C1` was run?
A: Non-toxic

Q: `O[C@H](c1ccccn1)[C@]1(c2cccc(OC(F)(F)F)c2)C[C@H](O)C1` was tested. Which Activity did it give?
A: Non-toxic

Q: How did the Activity turn out when `C[C@]1(O)C[C@@](c2ccc(OC(F)(F)F)cc2)([C@@H](O)c2ccccn2)C1` was run?
A: Non-toxic

Q: `O[C@H](c1ccccn1)[C@]1(c2ccnc(C(F)(F)F)c2)C[C@@H](O)C1` was tested. Which Activity did it give?
A: Non-toxic

tested on: Liver microsome; assay: Unbound intrinsic clearance in human liver microsomes after 5 hrs by LC-MS/MS analysis; type: ADME; settings: not given; call rule not given here
Summary of the method: (§1)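 Microsomal stability run in an automated high-throughput plate format. Intrinsic clearance corrected for nonspecific microsomal binding using measured unbound fraction (fu,mic), reported as unbound Clint in L/h/kg.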

Q: Which CL free does the source give for `C[C@]1(O)C[C@](c2ccc(C(F)(F)F)cc2)([C@H](O)c2ccccn2)C1` here?
A: 2 L/h/kg

Q: For `C[C@]1(O)C[C@@](c2cccc(OC(F)(F)F)c2)([C@H](O)c2ccccn2)C1`, which CL free is on record?
A: 10 L/h/kg

Q: For `C[C@]1(O)C[C@@](c2ccnc(C(F)(F)F)c2)([C@H](O)c2ccccn2)C1`, which CL free is on record?
A: 4 L/h/kg

Q: For `C[C@]1(O)C[C@](c2ccnc(C(F)(F)F)c2)([C@H](O)c2ccccn2)C1`, which CL free is on record?
A: 4 L/h/kg

Q: How did the CL free turn out when `O[C@H](c1ccccn1)[C@]1(c2cccc(OC(F)(F)F)c2)C[C@H](O)C1` was run?
A: 9 L/h/kg

Q: `C[C@]1(O)C[C@@](c2ccc(OC(F)(F)F)cc2)([C@@H](O)c2ccccn2)C1` was tested. Which CL free did it give?
A: 3 L/h/kg

Q: How did the CL free turn out when `O[C@H](c1ccccn1)[C@]1(c2ccnc(C(F)(F)F)c2)C[C@@H](O)C1` was run?
A: 5 L/h/kg

species on record: Rattus norvegicus; assay: Cardiotoxicity in rat assessed as increase in cardiac contractility at plasma concentration of 4.7 ug/ml; type: toxicity, organism-based; settings: not given

Q: For `C[C@]1(O)C[C@](c2ccc(C(F)(F)F)cc2)([C@H](O)c2ccccn2)C1`, which Activity is on record?
A: Non-toxic

Q: For `C[C@]1(O)C[C@@](c2cccc(OC(F)(F)F)c2)([C@H](O)c2ccccn2)C1`, which Activity is on record?
A: Non-toxic

Q: Which Activity does the source give for `C[C@]1(O)C[C@@](c2ccnc(C(F)(F)F)c2)([C@H](O)c2ccccn2)C1` here?
A: Non-toxic

Q: How did the Activity turn out when `C[C@]1(O)C[C@](c2ccnc(C(F)(F)F)c2)([C@H](O)c2ccccn2)C1` was run?
A: Non-toxic

Q: With `O[C@H](c1ccccn1)[C@]1(c2cccc(OC(F)(F)F)c2)C[C@H](O)C1` as the compound, how does the Activity read?
A: Non-toxic

Q: How did the Activity turn out when `C[C@]1(O)C[C@@](c2ccc(OC(F)(F)F)cc2)([C@@H](O)c2ccccn2)C1` was run?
A: Non-toxic

Q: `O[C@H](c1ccccn1)[C@]1(c2ccnc(C(F)(F)F)c2)C[C@@H](O)C1` was tested. Which Activity did it give?
A: Non-toxic

tested on: Liver microsome; assay: Unbound intrinsic clearance in rat liver microsomes after 5 hrs by LC-MS/MS analysis; type: ADME; settings: not given; summary of the method: as §1

Q: With `C[C@]1(O)C[C@](c2ccc(C(F)(F)F)cc2)([C@H](O)c2ccccn2)C1` as the compound, how does the CL free read?
A: 6 L/h/kg

Q: Which CL free does the source give for `C[C@]1(O)C[C@@](c2cccc(OC(F)(F)F)c2)([C@H](O)c2ccccn2)C1` here?
A: 12 L/h/kg

Q: With `C[C@]1(O)C[C@@](c2ccnc(C(F)(F)F)c2)([C@H](O)c2ccccn2)C1` as the compound, how does the CL free read?
A: 3 L/h/kg

Q: Which CL free does the source give for `C[C@]1(O)C[C@](c2ccnc(C(F)(F)F)c2)([C@H](O)c2ccccn2)C1` here?
A: 5 L/h/kg

Q: Which CL free does the source give for `O[C@H](c1ccccn1)[C@]1(c2cccc(OC(F)(F)F)c2)C[C@H](O)C1` here?
A: 7 L/h/kg

Q: Which CL free does the source give for `C[C@]1(O)C[C@@](c2ccc(OC(F)(F)F)cc2)([C@@H](O)c2ccccn2)C1` here?
A: 6 L/h/kg

Q: `O[C@H](c1ccccn1)[C@]1(c2ccnc(C(F)(F)F)c2)C[C@@H](O)C1` was tested. Which CL free did it give?
A: 12 L/h/kg

From ChEMBL document CHEMBL3826935, “Synthesis and Pharmacology of (Pyridin-2-yl)methanol Derivatives as Novel and Selective Transient Receptor Potential Vanilloid 3 Antagonists” (J Med Chem, 2016)
